# According to PMC6435016 (Biophysics and Physicobiology, 2019):
# B1: Gads SH2: SH2 domain of Grb2-related adaptor downstream of Shc (Gads) (protein)
# chain: WFHEGLSRHQAENLLMGKEVGFFIIRASQSSPGDFSISVRHEDDVQHFKVMRDNKGNYFLWTEKFPSLNKLVDYYRTNSISRQKQIFLRDRT
# Columns and labels:
# [1] = system: CD28 (biotinylated 41-residue phosphopeptide corresponding to cytoplasmic region of CD28); assay: SPR binding to immobilized CD28 cytoplasmic phosphopeptide; details: 25°C
# [2] = system: intracellular tail of inducible T-cell co-stimulator; assay: SPR binding to intracellular tail of inducible T-cell co-stimulator; details: data not shown
# [3] = CD thermal stability / transition curve at 222 nm; assay type: physicochemical; details: following dissociation of the dimer
# Procedure, shortened: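 Human Grb2 SH2 (residues 60–152) expressed as GST fusion in E. coli BL21(DE3); monomer and dimer split by gel filtration. 0.04 mg mL⁻¹ in PBS pH 7.4, 1.0 cm cell; 222 nm signal heated 20–80°C at 1.0°C min⁻¹. Tm from two-state fit, zero heat-capacity change. Samples heated to 50°C, cooled to 20°C, then rerun by far-UV CD and SEC (PBS, 280 nm).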
# [4] = SEC analysis of monomer/dimer state; assay type: physicochemical; details: data not shown
# [5] = fluorescence and SEC; similar to Grb2 SH2 dimer dissociating at 40–45°C; ref [39]; cited from earlier work
molecule,measurement,setting,value
"W121S: Grb2 SH2 mutant, Trp121 replaced by Ser, by site-directed mutagenesis",ability to bind to CD28,"[1]; monomer and dimer of W121S at 800, 1600, 3200, 6400 nM",loses the ability to bind to CD28
same,binding to intracellular tail of inducible T-cell co-stimulator,[2],could not bind
"monomer: SH2 domain of human Grb2 (residues 60–152), monomer fraction purified by gel filtration","Ka,kin",[1]; association constant calculated from the two kinetic rate constants,117000 M⁻¹
same,temperature of denaturation of monomer,[3],around 60 °C
B1,oligomeric state,[4],exists as a monomer with a small population of dimers
same,thermal transition (dimer to monomer),[5],A similar transition was recently reported
